Source: PubChem (Johns Hopkins Ion Channel Center)
MrgX1 agonist = agonists of human MrgX1 receptor. B-score at 10 µM. Q96LB2. AID 588627. 310,000 tested, 0.44% active. MrgX1-HEK293 cells, Fluo-4 calcium fluorescence, agonist mode; active compounds read high;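 active means calcium response B-score plate-corrected fluorescence ratio at least 3 library SD, with starting fluorescence B-score inside 5 SD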
Target sequence (Q96LB2 whole entry, looked up): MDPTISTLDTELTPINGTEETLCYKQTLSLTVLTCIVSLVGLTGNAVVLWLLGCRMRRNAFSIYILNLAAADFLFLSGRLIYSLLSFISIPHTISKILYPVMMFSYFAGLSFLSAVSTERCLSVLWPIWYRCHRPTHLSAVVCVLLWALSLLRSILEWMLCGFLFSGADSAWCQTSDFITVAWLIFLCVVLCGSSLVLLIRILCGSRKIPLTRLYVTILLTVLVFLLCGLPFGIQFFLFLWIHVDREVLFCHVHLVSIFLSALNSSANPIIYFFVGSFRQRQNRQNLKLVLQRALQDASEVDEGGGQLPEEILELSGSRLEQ
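Material – MrgX1-expressing HEK293 cells · Input – 15,000 cells seeded per well · Dosing – compound as first of three additions · Times – overnight seeding, then 1 h dark dye loading · Measured by – kinetic Fluo-4 NW fluorescence of intracellular calcium · Read-out – B-scored fluorescence response ratio · Benchmarks – positive and negative control wells on each plate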
RGS4 inh = inhibitors of human RGS4 | P49798 | HEK293 M3R/RGS4 inducible, Fluo-4 calcium flux; active compounds read high; triggered by carbachol at its EC20 | B-score at 10 µM | 310,000 tested, 0.45% active | AID 463165;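 active means B-score, a plate-corrected calcium signal, over three deviations above library mean, with baseline fluorescence within five deviations of library mean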;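 further: RGS4 expression induced by doxycycline in cells with stable M3 receptor; B-score is computed from the integrated fluorescence ratio over baseline after carbachol; higher B-score means a larger calcium signal and so more RGS4 inhibition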
Target sequence (P49798 whole entry, looked up): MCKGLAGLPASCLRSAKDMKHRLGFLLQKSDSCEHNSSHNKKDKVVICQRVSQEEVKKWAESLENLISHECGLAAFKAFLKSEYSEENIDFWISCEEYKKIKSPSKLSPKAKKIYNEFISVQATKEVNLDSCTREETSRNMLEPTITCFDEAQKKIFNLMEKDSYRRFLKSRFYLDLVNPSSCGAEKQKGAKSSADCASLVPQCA
RGS4 pot = RGS4 potentiation or activation | 310,000 tested, 0.92% active | AID 463111 | HEK293 M3R/inducible RGS4, carbachol calcium flux Fluo4; active compounds read low | B-score at 10 µM;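 active means B-score of the integrated calcium signal more than 4 SD below the library mean, with starting fluorescence not abnormally high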;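 further: negative B-score means reduced calcium response which marks RGS4 activation or potentiation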
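Detection: kinetic calcium fluorescence imaging with Fluo4-AM dye, 2 µM / Material: HEK293 cells with stable M3R and inducible RGS4 / Schedule: recording 10 s baseline at 1 Hz, 100 s post-agonist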
MrgX1 allo act = allosterically activates human MrgX1 receptor signaling | MrgX1-HEK293, Fluo-4 calcium flux, FDSS; active compounds read high | B-score at 10 µM | 310,000 tested, 0.63% active | Q96LB2;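 active means plate-corrected calcium response at least 3 library SD above typical, normal starting fluorescence, not activating the receptor alone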;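 further: compound read alongside a low EC10 to EC30 dose of BAM8-22 agonist; peak minus trough fluorescence over baseline measured at the second addition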
MrgX1 antag = human MrgX1 receptor antagonism, primary screen | 310,000 tested, 1.3% active | B-score at 10 µM | Q96LB2 | MRGX1-HEK293 calcium flux, Fluo-4, BAM8-22 antagonism; active compounds read low;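 active means calcium-response B-score plate-corrected more than 3 library SD below zero, starting fluorescence within 5 deviations, no agonist response on first addition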;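 further: peak minus trough fluorescence over baseline after final BAM8-22 challenge near maximal dose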
MrgX1 antag conf = confirmation of human MrgX1 receptor antagonists; shares compounds with MrgX1 antag; MrgX1-HEK293, BAM8-22 calcium flux, Fluo-4; active compounds read low; remaining BAM8-22 calcium response % of control (active compounds read low), % at 10 µM; 2,300 tested, 19% active; AID 602420;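 active means remaining agonist calcium response no higher than 100% minus 3 SD of agonist-only control wells, with starting fluorescence near control levels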;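 further: agonist BAM8-22 given at a near maximal EC90 to ECmax level; peak minus minimum fluorescence divided by baseline after agonist addition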
HEK293 Ca flux = MrgX1 antagonist counter-screen hit in parental HEK293 cells. shares compounds with MrgX1 antag. 4,000 tested, 2% active. fluorescence ratio F(max-min)/F0 at 10 µM. Fluo-4 calcium fluorescence, FDSS;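 active means duplicate-averaged calcium fluorescence ratio at least three times the standard deviation of buffer wells, a nonspecific response in parental cells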
HEK293 Ca counter = counter-screen for MrgX1 allosteric activators: effect in parental HEK293 cells | shares compounds with MrgX1 antag | parental HEK293 calcium flux, Fluo-4 fluorescence ratio; active compounds read high | fluorescence ratio F(max-min)/F0 at 10 µM | 4,000 tested, 0.4% active | AID 624114;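 active means calcium fluorescence ratio, averaged over duplicates, at least 3 SD of the buffer-well ratio, meaning a nonspecific response in receptor-free cells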;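 further: untransfected parental HEK293 lacking MrgX1 used as counterscreen for MrgX1 allosteric activators; fluorescence change taken during the second addition on a kinetic imager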
HEK293 Ca cntr2 = activity in parental HEK293 cells lacking MrgX1 receptor; shares compounds with MrgX1 antag; Fluo-4 calcium fluorescence (FDSS); active compounds read high; fluorescence ratio F(max-min)/F0 at 10 µM; 4,000 tested, 8.7% active;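 active means calcium fluorescence ratio at least three times the spread of buffer wells, meaning a non-specific response in parental cells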
An asterisk follows results filed as active; i = inactive; x = not tested or not shown. A selection: hits, their analogues and other compounds. The true share with any hit is near 3.5%.

SMILES	MrgX1 agonist	RGS4 inh	RGS4 pot	MrgX1 allo act	MrgX1 antag	MrgX1 antag conf	HEK293 Ca flux	HEK293 Ca counter	HEK293 Ca cntr2
COC(=O)C1CCN(S(C)(=O)=O)CC1	i	i	i	i	-4.6*	i	i	i	i
Cc1cccc(C)c1NC(=O)COc1ccc2c(C)c(Cc3ccccc3)c(=O)oc2c1	i	i	i	i	i	x	x	x	x
CN1CCN(c2ccc(Cl)cc2NC(=O)CN2C(=O)NC(C)(c3ccccc3)C2=O)CC1 (configuration not stated)	i	i	i	i	-4.5*	i	i	i	i
CCOC(=O)C1CCN(C(=O)CCCN2C(=O)c3ccccc3C2=O)CC1	i	i	i	i	-10*	i	i	i	i
COc1nc(NCCc2ccc(OC)c(OC)c2)nc(OC)n1	i	i	i	i	i	x	x	x	x
CCOc1ccccc1NC(=O)NC1(C(=O)NCc2cccnc2)CCCCC1	i	i	i	i	i	x	x	x	x
O=C(O)c1cccc(N2C(=O)c3ccc(Oc4ccc(Cl)cc4)cc3C2=O)c1	i	i	i	i	i	x	x	x	x
CCOc1ccc2nc(N3C(=O)/C(=C/c4ccc(Cl)cc4)NC3=S)sc2c1	x	i	i	x	x	x	x	x	x
COc1ccc(NC(=S)N2CCCC(c3nc4ccc(C)cc4[nH]3)C2)cc1 (configuration not stated)	i	i	i	i	-9.5*	i	i	i	i
Cc1nc2scc(C)n2c(=O)c1S(=O)(=O)N1CCN(c2ccc([N+](=O)[O-])cc2)CC1	i	i	i	i	i	x	x	x	x
C=CCn1c(SCc2nc3cc(C(=O)OC)ccc3c(=O)[nH]2)nc2sc(CC)cc2c1=O	i	i	i	i	-4.8*	i	i	i	i
COc1cccc(CNC(=O)C(=O)N2CCC3(CC2)OCCN3S(=O)(=O)c2ccc(C)cc2)c1	i	i	i	i	i	x	x	x	x
CN(C)CCCNC(=O)/C(=N\O)c1ccccc1	i	i	i	i	i	x	x	x	x
CN1/C(=C\C=C2/SC(=S)N(CC(=O)O)C2=O)C(C)(C)c2ccccc21	i	i	i	i	i	x	x	x	x
COc1ccc(NC2CCCN(C(=O)C3=NN(C)C(=O)CC3)C2)cc1OC (configuration not stated)	i	i	i	i	i	x	x	x	x
CC(C(=O)N=c1sc2ccccc2n1C)N1C(=O)C2CC=CCC2C1=O (configuration not stated)	i	i	i	i	-4.7*	i	i	i	i
CCCc1nc2c(s1)CCc1onc(-c3ccc(Cl)cc3)c1-2	i	i	i	i	i	x	x	x	x
Cc1ccc(C(=O)Nc2cccc(N3C(=O)C4CCC(C)CC4C3=O)c2)cc1 (configuration not stated)	i	i	i	i	i	x	x	x	x
CS(=O)(=O)N(CCc1ccccc1)CC(=O)NCC1CCCO1 (configuration not stated)	i	i	i	i	-6.7*	i	i	i	i
CN(c1ccccc1)S(=O)(=O)c1ccc(C(=O)N2CCCC(C(F)(F)F)C2)cc1 (configuration not stated)	i	i	i	i	i	x	x	x	x
COc1ccc(/C(C)=N/Nc2ccc(C(=O)O)cc2)c(OC)c1	i	i	i	i	i	x	x	x	x
CCOC(=O)c1c(S(=O)(=O)NCC(=O)N2CCN(c3ccc(OC)cc3)CC2)c(C)n(C)c1C	i	i	i	i	i	x	x	x	x
CC(C)(C)c1csc(NC(=O)c2ccncc2)n1	i	i	i	i	-7*	i	i	i	i
COC(=O)C1=C(N)Oc2cc(C)n(Cc3cccnc3)c(=O)c2C1c1cccc(OC)c1OC (configuration not stated)	i	i	i	i	-13*	i	i	i	i
C/C(=N\Nc1cc(N2CCOCC2)ncn1)c1ccc(O)cc1	i	i	i	i	i	x	x	x	x
SMILES	MrgX1 agonist	RGS4 inh	RGS4 pot	MrgX1 allo act	MrgX1 antag	MrgX1 antag conf	HEK293 Ca flux	HEK293 Ca counter	HEK293 Ca cntr2
CC(C)(C)NC(=O)NC(=O)CN1CCN(C(c2ccccc2)c2ccccc2)CC1	i	i	i	i	i	x	x	x	x
O=C(CSc1nnc2ccccn12)N1CCOCC1	i	i	i	i	i	x	x	x	x
CCn1c(SCC(=O)Nc2cccc(C)n2)nc2c1c(=O)n(C)c(=O)n2C	i	i	i	i	-5.9*	i	i	i	i
COC(=O)c1cc(=O)n(CCc2ccccc2)c(=Nc2ccc(F)cc2)s1	i	i	i	i	i	x	x	x	x
Oc1c(Cl)cc(Cl)cc1/C=C/c1ccc2cccc(O)c2n1	i	i	i	i	-7.7*	i	i	i	i
CCNc1nc(NCC)n2c(SCC(=O)Nc3ccccc3Cl)nnc2n1	i	i	i	i	-8.6*	i	i	i	i
CCN(C(=O)COc1ncnc2ccc(Br)cc12)C1CCS(=O)(=O)C1 (configuration not stated)	i	i	i	i	-5.7*	i	i	i	i
O=C(O)c1ccc(/C=N/NC(=O)c2ccc(NS(=O)(=O)c3cccs3)cc2)cc1	i	i	i	i	i	x	x	x	x
Cc1ccc(NS(=O)(=O)c2ccc(OCC(=O)NCc3ccncc3)cc2)cc1	i	i	i	i	i	x	x	x	x
COc1ccc(/C=C(/C#N)C(=O)Nc2ccccc2C)cc1C(=O)O	i	i	i	i	i	x	x	x	x
Cc1ccc(C)c(CN2C(=O)C3CCCN3c3ccc(C#N)cc32)c1 (configuration not stated)	i	i	i	i	-5.6*	i	i	i	i
O=c1cc(CSc2ccc(Cl)cc2)nc(N2CCCCC2)[nH]1	i	i	i	i	-7.1*	i	i	i	i
CCc1nc2ccc(C(=O)NCc3ccccc3)cc2nc1CC	i	i	i	i	-8.3*	i	i	i	i
O=C(c1cc(=O)[nH]c2ccccc12)N(Cc1nnc(-c2ccccc2Cl)o1)C1CC1	i	i	i	i	i	x	x	x	x
